According to ChEMBL document CHEMBL3414442, “Synthesis and biological evaluation of 2,4-diaminopyrimidines as selective Aurora A kinase inhibitors” (Eur J Med Chem, 2015):
The source made the active and inactive calls. No cut-off for these calls is given here.

Key:
[1] = test system: A549; assay: Cytotoxicity against human A549 cells after 48 hrs by MTT assay; format: functional, cell-based; conditions: A549, 48 h
Method in brief: (§1)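 Cells were grown at 37 °C in 5% CO2, plated and left to attach for 4–6 h, then exposed to five concentrations (dissolved in saline) in quadruplicate wells for 48 h. MTT was added for 4 h, formazan was dissolved in DMSO, and A490 was read. IC50 was taken from a log plot of percent of control versus concentration, as the mean of three independent experiments.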

[2] = Cytotoxicity against human HCT8 cells after 48 hrs by MTT assay; format: functional, cell-based; conditions: HCT-8, 48 h; method in brief: as §1
[3] = test system: HepG2; assay: Cytotoxicity against human HepG2 cells after 48 hrs by MTT assay; format: functional, cell-based; conditions: HepG2, 48 h; method in brief: as §1
[4] = test system: HeLa; assay: Cytotoxicity against human HeLa cells after 48 hrs by MTT assay; format: functional, cell-based; method in brief: as §1
[5] = biological target: T1, Aurora kinase B (Homo sapiens, UniProt Q96GD4); assay: Inhibition of Aurora B in human HeLa cells at; format: cell-based
[6] = test system: HeLa; assay: Induction of cell cycle arrest in human HeLa cells assessed as accumulation at S phase at 2 uM after 12 hrs by propidium iodide staining based flow cytometry (reference value: 16.6%); format: functional
[7] = biological target: T1, Aurora kinase B; assay: Inhibition of Aurora B in human HeLa cells after 12 hrs by Western blot method; format: cell-based
Method in brief: (§2)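 HeLa cells were treated for 12 h at 10, 25 or 50 nM. They were washed in PBS and lysed in Tris-HCl pH 7.5 buffer with EDTA, NaCl, PMSF and 1% SDS, then boiled for 10 min. Proteins were separated, blotted onto nitrocellulose and probed with antibodies against Aurora A or Aurora B.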

[8] = test system: HeLa; assay: Induction of cell cycle arrest in human HeLa cells assessed as accumulation at G1 phase at 2 uM after 12 hrs by propidium iodide staining based flow cytometry (reference value: 73%); format: functional
[9] = biological target: T2, Aurora kinase A (Homo sapiens, UniProt O14965); assay: Inhibition of Aurora A in human HeLa cells after 12 hrs by ELISA method; format: cell-based
T2 sequence (O14965 whole entry): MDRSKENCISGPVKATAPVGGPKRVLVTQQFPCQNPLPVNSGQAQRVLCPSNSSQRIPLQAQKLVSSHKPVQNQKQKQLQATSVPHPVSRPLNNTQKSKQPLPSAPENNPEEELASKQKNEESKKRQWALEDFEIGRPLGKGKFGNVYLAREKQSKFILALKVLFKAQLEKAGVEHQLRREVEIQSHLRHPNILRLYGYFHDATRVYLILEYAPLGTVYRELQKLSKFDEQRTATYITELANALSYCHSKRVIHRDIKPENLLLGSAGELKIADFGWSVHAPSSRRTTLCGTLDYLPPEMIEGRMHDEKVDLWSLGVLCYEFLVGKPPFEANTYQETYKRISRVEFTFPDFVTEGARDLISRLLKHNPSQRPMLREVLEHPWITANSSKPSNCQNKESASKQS

[10] = test system: HeLa; assay: Induction of cell cycle arrest in human HeLa cells assessed as accumulation at G2/M phase at 5 uM after 12 hrs by propidium iodide staining based flow cytometry (reference value: 10.2%); format: functional
[11] = test system: HeLa; assay: Increase in cyclin B1 protein expression in human HeLa cells at 500 nM by Western blot method; format: functional, cell-based
Method in brief: (§3)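 Lysates were boiled for 10 min and centrifuged. Proteins were separated, transferred to nitrocellulose, probed for cyclin B1 with antibodies and developed.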

[12] = biological target: T3, Aurora kinase A (Homo sapiens) (UniProt O14965); assay: Inhibition of Aurora A in human HeLa cells after 12 hrs by Western blot method; format: cell-based; method in brief: as §2
T3 sequence (whole entry): T2 sequence (O14965 whole entry)

[13] = test system: HeLa; assay: Induction of cell cycle arrest in human HeLa cells assessed as accumulation at G2/M phase after 12 hrs by propidium iodide staining based flow cytometry; format: functional
[14] = biological target: T1, Aurora kinase B; assay: Inhibition of Aurora B in human HeLa cells after 12 hrs by ELISA method; format: cell-based
[15] = biological target: T3, Aurora kinase A (Homo sapiens); assay: Inhibition of Aurora A in human HeLa cells at >10 nM after 12 hrs by ELISA method; format: cell-based
Method in brief: (§4)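 HeLa cells were treated for 12 h. A sandwich ELISA used plates coated with anti-human Aurora A or B antibody and an HRP-labelled detection antibody. TMB substrate was added, the reaction was stopped with sulphuric acid, and absorbance was read at 450 nm.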

[16] = biological target: T3, Aurora kinase A (Homo sapiens); assay: Inhibition of Aurora A in human HeLa cells at; format: cell-based
[17] = test system: HeLa; assay: Selectivity index, ratio of IC50 for Aurora B in human HeLa cells to IC50 for Aurora A in human HeLa cells; format: cell-based
[18] = test system: HeLa; assay: Induction of cell cycle arrest in human HeLa cells assessed as accumulation at G2/M phase at 2 uM after 12 hrs by propidium iodide staining based flow cytometry (reference value: 10.2%); format: functional
[19] = test system: HeLa; assay: Increase in cyclin B1 protein expression in human HeLa cells at 100 nM by Western blot method; format: functional, cell-based; method in brief: as §3
[20] = test system: HeLa; assay: Induction of cell cycle arrest in human HeLa cells assessed as accumulation at G1 phase at 5 uM after 12 hrs by propidium iodide staining based flow cytometry (reference value: 73%); format: functional
[21] = test system: HeLa; assay: Induction of cell cycle arrest in human HeLa cells assessed as accumulation at S phase at 5 uM after 12 hrs by propidium iodide staining based flow cytometry (reference value: 16.6%); format: functional
[22] = biological target: T1, Aurora kinase B; assay: Inhibition of Aurora B in human HeLa cells at >10 nM after 12 hrs by ELISA method; format: cell-based; method in brief: as §4

T1 sequence (Q96GD4 whole entry): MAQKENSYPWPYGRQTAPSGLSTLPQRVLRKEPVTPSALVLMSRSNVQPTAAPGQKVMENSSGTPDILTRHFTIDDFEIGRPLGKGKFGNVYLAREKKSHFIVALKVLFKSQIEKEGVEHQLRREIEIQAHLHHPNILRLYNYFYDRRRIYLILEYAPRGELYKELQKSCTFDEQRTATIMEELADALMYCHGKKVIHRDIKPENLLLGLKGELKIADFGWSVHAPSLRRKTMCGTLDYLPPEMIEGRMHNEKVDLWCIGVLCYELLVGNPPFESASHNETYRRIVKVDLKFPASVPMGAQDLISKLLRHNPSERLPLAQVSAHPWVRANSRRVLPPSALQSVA

CCCNc1nc(Nc2ccc(N3CCOCC3)cc2)ncc1F
IC50 [1]: 8.8 µM
IC50 [2]: 73.9 µM
IC50 [3]: 20 µM
IC50 [4]: 7.3 µM

COc1cc(C(=O)NC2CCN(C)CC2)ccc1Nc1ncc(Br)c(NC2CCCC2)n1
IC50 [1]: 2.5 µM
IC50 [2]: 12 µM
IC50 [3]: 4.9 µM
IC50 [4]: 3.5 µM

Fc1cnc(Nc2ccc(N3CCOCC3)cc2)nc1NC1CC1
IC50 [1]: 8.7 µM
IC50 [2]: 40.3 µM
IC50 [3]: 33 µM
IC50 [4]: 6 µM

Cc1cc(Nc2cc(N3CCN(C)CC3)nc(Sc3ccc(NC(=O)C4CC4)cc3)n2)n[nH]1 [TOZASERTIB]
IC50 [1]: 19.4 µM
IC50 [2]: 44.6 µM
IC50 [3]: 63.4 µM
IC50 [4]: 27.3 µM

CCCNc1nc(Nc2ccc(N3CCN(C)CC3)cc2)ncc1F
IC50 [1]: 5.1 µM
IC50 [2]: 50 µM
IC50 [3]: 35 µM
IC50 [4]: 14.2 µM

CN1CCN(c2ccc(Nc3ncc([N+](=O)[O-])c(NC4CCCC4)n3)cc2)CC1
IC50 [1]: 4.6 µM
IC50 [2]: 53.7 µM
IC50 [3]: 5.2 µM
IC50 [4]: 3.8 µM

CN1CCC(NC(=O)c2ccc(Nc3ncc([N+](=O)[O-])c(NC4CCCC4)n3)cc2)CC1
IC50 [1]: 42.3 µM
IC50 [2]: 15.6 µM
IC50 [3]: 5.8 µM
IC50 [4]: 21.7 µM

CN1CCN(c2ccc(Nc3ncc(N)c(NC4CCCC4)n3)cc2)CC1
IC50 [1]: 27 µM
IC50 [2]: 4.2 µM
IC50 [3]: 18.5 µM
IC50 [4]: 9.7 µM

CN1CCC(NC(=O)c2ccc(Nc3ncc(Br)c(NC4CCCC4)n3)cc2)CC1
inhibition [5]: inactive
Activity [6]: 10.6%
IC50 [1]: 0.5 µM
inhibition [7]: Dose-dependent effect
Activity [8]: 56.2%
IC50 [2]: 3.6 µM
IC50 [9]: 0.012 µM
Activity [10]: 43.5%
inhibition [11]: Active
IC50 [3]: 2.4 µM
inhibition [12]: Dose-dependent effect
Activity [13]: Dose-dependent effect
IC50 [14]: 0.43 µM
inhibition [15]: Active
inhibition [16]: inactive
IC50 [4]: 0.9 µM
Ratio IC50 [17]: 35
Activity [18]: 33.2%
inhibition [19]: Active
Activity [20]: 50.5%
Activity [21]: 6%
inhibition [22]: Active

COc1cc(C(=O)NC2CCN(C)CC2)ccc1Nc1ncc(F)c(NC2CCCC2)n1
IC50 [1]: 2.1 µM
inhibition [7]: Dose-dependent effect
IC50 [2]: 2.1 µM
IC50 [9]: 0.043 µM
IC50 [3]: 4.5 µM
inhibition [12]: Dose-dependent effect
IC50 [14]: 0.395 µM
IC50 [4]: 2.2 µM
Ratio IC50 [17]: 9

O=[N+]([O-])c1cnc(Nc2ccc(N3CCOCC3)cc2)nc1NC1CCCC1
IC50 [1]: 63.7 µM
IC50 [2]: 20 µM
IC50 [3]: 21.9 µM
IC50 [4]: 36.4 µM

Fc1cnc(Nc2ccc(N3CCOCC3)cc2)nc1NC1CCCC1
IC50 [1]: 17.3 µM
IC50 [2]: 24 µM
IC50 [3]: 36.5 µM
IC50 [4]: 31.4 µM

CN1CCC(NC(=O)c2ccc(Nc3ncc(Cl)c(NC4CCCC4)n3)cc2)CC1
IC50 [1]: 1.8 µM
IC50 [2]: 4.6 µM
IC50 [3]: 2.2 µM
IC50 [4]: 1.5 µM

COc1cc(C(=O)NC2CCN(C)CC2)ccc1Nc1ncc(Cl)c(NC2CCCC2)n1
IC50 [1]: 5.3 µM
IC50 [2]: 4.4 µM
IC50 [3]: 9.3 µM
IC50 [4]: 2.7 µM

CN1CCN(c2ccc(Nc3ncc(F)c(NC4CCCC4)n3)cc2)CC1
IC50 [1]: 37.2 µM
IC50 [2]: 29 µM
IC50 [3]: 25 µM
IC50 [4]: 20 µM

CN1CCC(NC(=O)c2ccc(Nc3ncc(F)c(NC4CCCC4)n3)cc2)CC1
IC50 [1]: 10.3 µM
IC50 [2]: 16 µM
IC50 [3]: 10 µM
IC50 [4]: 45.5 µM
